We go through six molecules from ChEMBL document CHEMBL5149989, “Interplay among Conformation, Intramolecular Hydrogen Bonds, and Chameleonicity in the Membrane Permeability and Cyclophilin A Binding of Macrocyclic Peptide Cyclosporin O Derivatives” (J Med Chem, 2021).

Non-standard residues stand in square brackets, D forms with d. Residues, ends and D or L forms follow the SMILES beside them. NMeL = CN[C@@H](CC(C)C)C(=O)O; NMeV = CN[C@H](C(=O)O)C(C)C; Nva = CCC[C@H](N)C(=O)O; Sar = CNCC(=O)O Where only a bound is given, the exact number is not on record here.

Series [1] addresses Peptidyl-prolyl cis-trans isomerase A (Homo sapiens, UniProt P62937). As to the kind of experiment: Binding affinity to CypA (unknown origin) assessed as inhibition constant by isomer specific proteolysis assay.
Series [2] is described as follows: Permeability across basal to apical side in human Caco-2 cells measured at 0.5 to 2 hrs by LC-MS analysis. Type of series: ADME, cell-based. The note with it: time 0.5-2 hrs, read-out: permeability. (In general: Caco-2 cells form a polarised layer with tight junctions and transporters.)
Series [3] in a line: Permeability across apical to basal side in human Caco-2 cells measured at 0.5 to 2 hrs by LC-MS analysis. Type of series: ADME, cell-based. The note with it: time 0.5-2 hrs; for Papp A→B: read-out: permeability.
Series [4] in a line: Permeability across basal to apical side in human Caco-2 cells assessed as drug recovery measured at 0.5 to 2 hrs by LC-MS analysis relative to control. In kind it is ADME, cell-based. Conditions: time 0.5-2 hrs, read-out: Drug recovery.
A short description of series [5]: Permeability across apical to basal side in human Caco-2 cells assessed as drug recovery measured at 0.5 to 2 hrs by LC-MS analysis relative to control. The note with it: time 0.5-2 hrs, read-out: Drug recovery. Type of series: ADME, cell-based.
Series [6] is described as follows: Permeability across apical to basal side in human Caco-2 cells assessed as drug recovery preincubated with verapamil for 30 mins followed by compound addition measured at 0.5 to 2 hrs by LC-MS analysis relative to control. In kind it is ADME, cell-based. The note with it: for recovery: Caco-2, with verapamil (concentration not stated), time 1-2.5 hrs, read-out: Drug recovery.

Series [7] in a line: Effective permeability in PBS buffer assessed as mass retention measured after 18 hrs by PAMPA based LC-MS analysis. In kind it is ADME.
The nature of series [8]: Permeability in PBS buffer measured after 18 hrs by PAMPA based LC-MS analysis. In kind it is ADME. Conditions: read-out: permeability. A general note: The PAMPA barrier holds no transporters, so it reflects passive diffusion.
Series [9] can be described thus: Permeability across apical to basal side in human Caco-2 cells preincubated with verapamil for 30 mins followed by compound addition measured at 0.5 to 2 hrs by LC-MS analysis. In kind it is ADME, cell-based. Conditions: Caco-2, with verapamil (concentration not stated), time 0.5-2 hrs, read-out: permeability.
The nature of series [10]: Tmax in ICR mouse at 20 mg/kg, po measured after 0.25 to 24 hrs by LC-MS/MS analysis. Type of series: ADME, organism-based. The note with it: in vivo, time 0.25-24 hrs.
Series [11] is described as follows: AUCinfinity in ICR mouse at 20 mg/kg, po measured after 0.25 to 24 hrs by LC-MS/MS analysis. In kind it is ADME, organism-based. Further details: dose 20 mg/kg, time upper 24 hrs, time lower 0.25 hrs, route po. The note with it: in vivo.
The nature of series [12]: Ratio of drug level in brain to plasma in ICR mouse plasma at 1 uM preincubated for 10 mins followed by compound addition measured after 60 mins by LC-MS/MS analysis. In kind it is ADME, cell-free. Conditions: read-out: BPR.
Series [13] in a line: Apparent volume of distribution in ICR mouse at 20 mg/kg, po measured after 0.25 to 24 hrs by LC-MS/MS analysis. Type of series: ADME, organism-based. The note with it: in vivo, time 0.25-24 hrs.
A short description of series [14]: AUCinfinity in ICR mouse at 5 mg/kg, iv measured after 0.08 to 24 hrs by LC-MS/MS analysis. Conditions: in vivo.
Series [15] can be described thus: Cmax in ICR mouse at 20 mg/kg, po measured after 0.25 to 24 hrs by LC-MS/MS analysis. In kind it is ADME, organism-based. Further details: time upper 24 hrs, time lower 0.25 hrs, dose 20 mg/kg, route po. The note with it: in vivo.
A short description of series [16]: Oral bioavailability in ICR mouse at 20 mg/kg measured after 0.25 to 24 hrs by LC-MS/MS analysis. The note with it: in vivo, time 0.25-24 hrs. Type of series: ADME, organism-based. In outline:
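Male ICR mice received 5 mg/kg iv via tail vein or 20 mg/kg po by gavage. Plasma was sampled serially up to 24 h via the saphenous vein, acetonitrile-precipitated and quantified by LC-MS/MS. F was derived from the po and iv AUC∞ values.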

Series [17] in a line: Half life in ICR mouse at 20 mg/kg, po measured after 0.25 to 24 hrs by LC-MS/MS analysis. Type of series: ADME, organism-based. The note with it: in vivo, time 0.25-24 hrs.
Series [18] in a line: Potency index, ratio of cyclosporin A BPR to test compound BPR for drug level in ICR mouse at 1 uM. Conditions: in vivo. Type of series: ADME.
The nature of series [19]: Half life in ICR mouse at 5 mg/kg, iv measured after 0.08 to 24 hrs by LC-MS/MS analysis. The note with it: in vivo.
The nature of series [20]: Clearance in ICR mouse at 20 mg/kg, po measured after 0.25 to 24 hrs by LC-MS/MS analysis. In kind it is ADME, organism-based. Conditions: in vivo, time 0.25-24 hrs. In outline:
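Male ICR mice (9 weeks, 33−37 g) given 20 mg/kg (10 mL/kg) by oral gavage. Plasma obtained by centrifugation at 4 °C, protein-precipitated with 4 volumes acetonitrile, and analysed by LC-MS/MS.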

Series [21] in a line: Volume of distribution at steady state in ICR mouse at 5 mg/kg, iv measured after 0.08 to 24 hrs by LC-MS/MS analysis. The note with it: in vivo, read-out: Vdss.

Sequence of Peptidyl-prolyl cis-trans isomerase A (P62937 whole entry): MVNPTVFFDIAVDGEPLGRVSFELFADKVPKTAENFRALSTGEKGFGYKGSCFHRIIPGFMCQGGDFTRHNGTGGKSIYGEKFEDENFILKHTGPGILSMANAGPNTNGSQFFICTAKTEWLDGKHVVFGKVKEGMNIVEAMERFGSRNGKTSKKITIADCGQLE

The term Ki denotes the equilibrium dissociation constant of an inhibitor or competing ligand from its target. Regarding `CCC[C@@H]1NC(=O)[C@H](CC(C)C)N(C)C(=O)[C@H](C(C)C)N(C)C(=O)[C@H](CC(C)C)N(C)C(=O)[C@H](CC(C)C)N(C)C(=O)[C@@H](C)NC(=O)[C@H](CCC(N)=O)NC(=O)[C@H](CC(C)C)N(C)C(=O)[C@H](C(C)C)NC(=O)[C@H](CC(C)C)N(C)C(=O)CN(C)C1=O`, in series [1], the Ki is 3 µM. In addition, in [2], the Papp B→A is 5.17 ×10⁻⁶ cm/s. Besides, the Papp A→B in [3] was determined as 0.05 ×10⁻⁶ cm/s; in series [9] it was 0.07 ×10⁻⁶ cm/s. The recovery in series [4] came to 88%; in series [5], 76%; in series [6], 112%. In [7], the Activity is 60%. Moreover, in series [8], the Papp at 18 h was below 0.004 ×10⁻⁶ cm/s.
Turning to `CC(C)NCC(O)COc1cccc2ccccc12` (configuration not stated) [PROPRANOLOL], in series [3], the Papp A→B worked out at 20 ×10⁻⁶ cm/s.
As usually defined, the Tmax is the time at which the peak concentration occurs. Usually AUC stands for concentration integrated over time. A low value points to less exposure. Broadly, the Cmax is the maximum level reached in the sampled fluid or tissue. As a reminder, the half-life is how long it takes for the measured level to halve. The CL/F is the apparent clearance, not corrected for the fraction that reaches the circulation. `CCC[C@@H]1NC(=O)[C@H](CC(C)C)N(C)C(=O)[C@H](C(C)C)N(C)C(=O)[C@H](CC(C)C)N(C)C(=O)[C@H](CC(C)C)N(C)C(=O)[C@@H](C)NC(=O)[C@H](C)NC(=O)[C@H](CC(C)C)N(C)C(=O)[C@H](C(C)C)NC(=O)[C@H](CC(C)C)N(C)C(=O)CN(C)C1=O` (cyclo(A[dA][NMeL][NMeL][NMeV][NMeL][Nva][Sar][NMeL]V[NMeL])): the time to peak (Tmax) in series [10] is 0.8 h. Moreover, in series [1], the Ki was 2.3 µM. Also, the AUC in series [11] stood at 4080 ng·h/mL; in series [14], 8500 ng·h/mL. Also, the Papp B→A in [2] worked out at 2.88 ×10⁻⁶ cm/s. Besides, the Kp at 1 h, 1 µM in [12] came out at 0.62. Besides, the Vz in series [13] amounted to 22.2 L/kg. Further, the permeability in series [3] was 0.29 10^-6 cm/s. Moreover, in series [15], the Cmax is 1600 ng/mL. Besides, in [16], the F was found to be 12%. Besides, the recovery in [4] and in [5] was 82% each time. Moreover, the half-life was 3.1 h in series [17] and 4.8 h in [19]. In addition, the Ratio in series [18] stood at 5. The Drug recovery in series [6] (caco-2, time 1-2.5 hrs) was 123%. Further, in series [7], the Activity is 84%. In addition, the Papp at 18 h in series [8] came out at 0.29 ×10⁻⁶ cm/s. In addition, the Papp A→B in series [9] turned out to be 0.69 ×10⁻⁶ cm/s. Besides, the CL/F in [20] was 82 mL/min/kg. The Vd in [21] was determined as 4 L/kg.
Turning to `CCC[C@@H]1NC(=O)[C@H](CC(C)C)N(C)C(=O)[C@H](CC(C)C)N(C)C(=O)[C@H](CC(C)C)N(C)C(=O)[C@H](CC(C)C)N(C)C(=O)[C@@H](C)NC(=O)[C@H](CCC(N)=O)NC(=O)[C@H](CC(C)C)N(C)C(=O)[C@H](C(C)C)NC(=O)[C@H](CC(C)C)N(C)C(=O)CN(C)C1=O` (cyclo([NMeL][NMeL][NMeL][NMeL][Nva][Sar][NMeL]V[NMeL]Q[dA])), in series [1], the Ki was above 20 µM. Further, the Papp B→A in series [2] was determined as 8.6 ×10⁻⁶ cm/s. In addition, the Papp A→B is 0.12 ×10⁻⁶ cm/s in series [3] and 0.18 ×10⁻⁶ cm/s in series [9]. In addition, the results for the recovery in series [4], in series [5] and in series [6] were 87%, 89% and 110%, respectively. In [7], the Activity was 75%. Besides, the Papp at 18 h in series [8] was below 0.009 ×10⁻⁶ cm/s.
With `CC(C)NCC(O)COc1ccc(CC(N)=O)cc1` (configuration not stated) [ATENOLOL], the recovery in series [4] was 85%; in series [5], 88%; in series [6], 78%.
For `CCC[C@@H]1NC(=O)[C@H](CC(C)C)N(C)C(=O)[C@H](CC(C)C)N(C)C(=O)[C@H](CC(C)C)N(C)C(=O)[C@H](CC(C)C)N(C)C(=O)[C@@H](C)NC(=O)[C@H](C)NC(=O)[C@H](CC(C)C)N(C)C(=O)[C@H](C(C)C)NC(=O)[C@H](CC(C)C)N(C)C(=O)CN(C)C1=O`, the Ki in [1] was above 20 µM. Also, the Papp B→A in [2] was determined as 0.61 ×10⁻⁶ cm/s. Also, the Papp A→B is 0.07 ×10⁻⁶ cm/s in series [3] and 0.34 ×10⁻⁶ cm/s in [9]. Moreover, the recovery in [4] is 65%; in series [5] it was 66%; in series [6], 107%. Also, the Activity in series [7] is 74%. Also, the Papp at 18 h in series [8] was 0.06 ×10⁻⁶ cm/s.
